Screening data: PubChem BioAssay, The Scripps Research Institute Molecular Screening Center
Hits are enriched below; roughly 1.8% of the tested compounds scored in any of these assays.
NPY Y1 blocker: blocks the human neuropeptide Y Y1 receptor; AID 1040; inhibition, % at 3.6 µM; P25929; HEK293-CNG Y1 cells, membrane potential fluorescence; NPY at EC95, then isoproterenol; 200,000 tested, 1% active;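 active = inhibition above the campaign mean inhibition of all tested compounds plus 3 SD, cut at about 20% in these data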;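 note: 0% = DMSO wells given NPY plus isoproterenol and 100% = isoproterenol alone without NPY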
Target sequence (P25929 whole entry, looked up): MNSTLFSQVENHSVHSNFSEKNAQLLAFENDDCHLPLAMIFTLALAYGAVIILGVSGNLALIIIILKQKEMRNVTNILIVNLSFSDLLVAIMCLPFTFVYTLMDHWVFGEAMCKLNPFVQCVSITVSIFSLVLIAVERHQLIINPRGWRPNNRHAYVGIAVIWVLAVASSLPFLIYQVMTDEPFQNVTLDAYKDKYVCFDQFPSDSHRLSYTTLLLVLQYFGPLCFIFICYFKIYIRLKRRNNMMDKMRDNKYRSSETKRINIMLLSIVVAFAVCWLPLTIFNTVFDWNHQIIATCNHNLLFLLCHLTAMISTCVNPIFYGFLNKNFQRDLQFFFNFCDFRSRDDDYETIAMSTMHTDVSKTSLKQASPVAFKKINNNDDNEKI
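Material: HEK293 Y1/CNG channel cell line; also added: NPY (25 nM), isoproterenol (1 µM), Ro 20-1724 (25 µM); doses: one concentration, 3.6 µM, in 0.4% DMSO; schedule: compound incubation 1 h at room temperature, readout 45 min post-stimulation; technique: membrane potential fluorescence; measure: fluorescence ratio normalized to % inhibition between controls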
NPY Y2 blocker: blocks the human neuropeptide Y Y2 receptor; P49146; NPY-Y2 expressing cells, antagonist mode; inhibition, % at 2.7 µM; 140,000 tested, 0.99% active; in the data active = inhibition above about 17%;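 note: 0% = vehicle with agonist challenge and 100% = reference antagonist with challenge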
NPY-Y2 PAM-ag: potentiates or activates human NPY-Y2 receptor; cells expressing NPY-Y2, potentiator/agonist read-out; P49146; 220,000 tested, 0.45% active; activation, % at 3.6 µM; in the data active = activation above about 27%;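 note: cells stimulated with NPY near EC25 plus isoproterenol at EC100; 0% = vehicle plus submaximal agonist and 100% = vehicle plus saturating agonist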
NPY-Y1 PAM-ag: potentiators or agonists of human neuropeptide Y receptor Y1 | P25929 | NPY-Y1 expressing cells, potentiator/agonist activation | activation, % at 3.6 µM | 220,000 tested, 0.37% active; in the data active = activation above about 33%, passing the limit was not always enough;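 note: cells stimulated with NPY at EC10 then isoproterenol at EC100; 0% = low agonist plus stimulus and 100% = saturating agonist plus stimulus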
An asterisk follows results filed as active.

Screening O=C(CNCC1CCCO1)Nc1ccccc1N1CCOCC1 (configuration not stated) returned NPY Y1 blocker -1, NPY Y2 blocker 2, NPY-Y2 PAM-ag 3 and NPY-Y1 PAM-ag 42*.
CCOc1ccc2nc(NC(=O)CS(=O)(=O)c3ccccc3)sc2c1 was read as NPY Y1 blocker 0, NPY Y2 blocker 1, NPY-Y2 PAM-ag -23 and NPY-Y1 PAM-ag -24.
Screening CCCC(=O)Nc1ccc(C(=O)NNC(=O)COc2ccc(Br)c(C)c2)cc1 returned NPY Y1 blocker 3, NPY Y2 blocker 5, NPY-Y2 PAM-ag -4 and NPY-Y1 PAM-ag -21.
`Cc1nc(SCC(=O)NC(=O)NCCC(C)C)c2c(-c3cccs3)csc2n1` gave NPY Y1 blocker -2, NPY Y2 blocker 2, NPY-Y2 PAM-ag 2 and NPY-Y1 PAM-ag -23.
COc1ccc(CNC(=O)C(C#N)c2nc3ccccc3nc2N2CCN(C)CC2)cc1 (configuration not stated) was read as NPY Y1 blocker 11, NPY Y2 blocker 18*, NPY-Y2 PAM-ag -13 and NPY-Y1 PAM-ag -17.
CC1(C)C2CCC1(C)C(NC1=NCCC1)C2 (configuration not stated) was read as NPY Y1 blocker -2, NPY Y2 blocker 2, NPY-Y2 PAM-ag -10 and NPY-Y1 PAM-ag 5.
Screening Cc1cc(C(F)F)nn1CC(=O)NCc1ccccc1F returned NPY Y1 blocker 4, NPY Y2 blocker 0, NPY-Y2 PAM-ag 5 and NPY-Y1 PAM-ag -20.
N=c1n(CCN2CCCCC2)c2ccccc2n1CC(O)c1cccc(Br)c1 (configuration not stated) was read as NPY Y1 blocker 41*, NPY Y2 blocker 32*, NPY-Y2 PAM-ag -20 and NPY-Y1 PAM-ag -39.
`O=C(c1ccc2c(c1)OCO2)N(Cc1cccs1)C1(C(=O)NC2CCCCC2)CCCCC1` gave NPY Y1 blocker 55*, NPY Y2 blocker 37*, NPY-Y2 PAM-ag -13 and NPY-Y1 PAM-ag -10.
Cc1cccc(NC(=O)NC(C)C(c2ccccc2)N2CCN(C)CC2)c1 (configuration not stated) was read as NPY Y1 blocker 3, NPY-Y2 PAM-ag -10 and NPY-Y1 PAM-ag -8.
For COC(=O)/C(=N/Nc1ccc(C)cc1)N1CCCc2ccccc21 the results were NPY Y1 blocker 29*, NPY Y2 blocker 19*, NPY-Y2 PAM-ag -6 and NPY-Y1 PAM-ag 1.
Screening COC(=O)N(NC(=O)C(O)(c1ccccc1)c1ccccc1)c1ccc(C)cc1 returned NPY Y1 blocker 31*, NPY Y2 blocker 21*, NPY-Y2 PAM-ag -17 and NPY-Y1 PAM-ag -1.
Screening COc1cccc(C(=O)NNC2=CC(=O)CC(C)(C)C2)c1 returned NPY Y1 blocker 1, NPY Y2 blocker 2, NPY-Y2 PAM-ag 2 and NPY-Y1 PAM-ag 4.
For CCOC(=O)CSc1nnc(-c2ccc(S(=O)(=O)NCc3cccs3)cc2)o1 the results were NPY Y1 blocker -17, NPY Y2 blocker 3, NPY-Y2 PAM-ag 88* and NPY-Y1 PAM-ag 91*.
For O=C(CSc1nc2ccccc2c(=O)n1Cc1ccc(Cl)cc1)NCc1cccs1 the results were NPY Y1 blocker -1, NPY Y2 blocker 13, NPY-Y2 PAM-ag 3 and NPY-Y1 PAM-ag 7.
For CS(=O)(=O)Nc1ccccc1C(=O)O the results were NPY Y1 blocker -6, NPY Y2 blocker -1, NPY-Y2 PAM-ag 6 and NPY-Y1 PAM-ag 11.
For COc1ccc(N2CCN(c3oc(COc4ccccc4Cl)nc3C#N)CC2)cc1 the results were NPY Y1 blocker 42*, NPY Y2 blocker 25*, NPY-Y2 PAM-ag -25 and NPY-Y1 PAM-ag -22.
Screening O=C(/C=C/c1ccc(Cl)cc1)N1CCN(c2ccc(Cl)cc2[N+](=O)[O-])CC1 returned NPY Y1 blocker 21*, NPY Y2 blocker 8, NPY-Y2 PAM-ag -4 and NPY-Y1 PAM-ag -15.
Screening COc1cccc(CC2(CO)CCN(CC3=CC[C@H]4C[C@@H]3C4(C)C)CC2)c1 returned NPY Y1 blocker 18, NPY-Y2 PAM-ag -16 and NPY-Y1 PAM-ag -26.
Screening COc1cccc(CNc2nc3ccccc3n2CCN2CCCCC2)c1OC returned NPY Y1 blocker 42*, NPY Y2 blocker 25*, NPY-Y2 PAM-ag 0 and NPY-Y1 PAM-ag -17.
Screening Cc1ccccc1NC(=S)N(C)Cc1cccs1 returned NPY Y1 blocker -17, NPY Y2 blocker -1, NPY-Y2 PAM-ag 101* and NPY-Y1 PAM-ag 104*.
Screening Cc1ccc(OCCCn2c(=O)sc3ccccc32)cc1 returned NPY Y1 blocker 17, NPY Y2 blocker 8, NPY-Y2 PAM-ag -12 and NPY-Y1 PAM-ag -27.
`COC(=O)[C@@]1(Cc2ccc(F)cc2)[C@H]2c3cc(C(=O)N(C)C)n(Cc4ccccc4)c3C[C@H]2CN1C(=O)c1ccccc1` gave NPY Y1 blocker 32*, NPY Y2 blocker 21*, NPY-Y2 PAM-ag 3 and NPY-Y1 PAM-ag -11.
Screening CCCN(CCC)C(=O)CSc1nc2ccccc2c(=O)n1C1CCCC1 returned NPY Y1 blocker 29*, NPY Y2 blocker 25*, NPY-Y2 PAM-ag 9 and NPY-Y1 PAM-ag -22.
Screening Cc1cccc(/C(N)=N/OC(=O)COc2ccc(Cl)c(C)c2)c1 returned NPY Y1 blocker -3, NPY Y2 blocker 11, NPY-Y2 PAM-ag 16 and NPY-Y1 PAM-ag 1.
Screening O=C(/C=C/c1ccc2c(c1)OCO2)NCCSCc1ccc(Cl)cc1 returned NPY Y1 blocker 37*, NPY Y2 blocker 23*, NPY-Y2 PAM-ag -16 and NPY-Y1 PAM-ag -37.
Screening COc1cccc(C(=O)Nc2ccccc2OC(F)(F)F)c1 returned NPY Y1 blocker -5, NPY-Y2 PAM-ag -16 and NPY-Y1 PAM-ag -11.
For CCOC(=O)Cn1c(=O)oc2cc(S(=O)(=O)NC(C)(C)CC)ccc21 the results were NPY-Y2 PAM-ag 5 and NPY-Y1 PAM-ag 12.
Screening Cc1ccccc1Nc1c(-c2ccc(N3CCOCC3)cc2)nc2ncccn12 returned NPY Y1 blocker -4, NPY-Y2 PAM-ag 43* and NPY-Y1 PAM-ag 56*.
Screening COC(=O)c1nn(-c2ccccc2)nc1-c1nn(-c2ccccc2)nc1C(=O)OC returned NPY Y1 blocker 3, NPY Y2 blocker 4, NPY-Y2 PAM-ag -8 and NPY-Y1 PAM-ag -8.
For Cc1noc(C)c1CSc1nc2ccccc2n1C the results were NPY Y1 blocker 4, NPY Y2 blocker -1, NPY-Y2 PAM-ag 6 and NPY-Y1 PAM-ag 11.
COc1ccc(-c2cc(C(=O)Nc3nc4ccccc4s3)c3ccccc3n2)cc1OC was read as NPY Y1 blocker 29*, NPY Y2 blocker 27*, NPY-Y2 PAM-ag -141 and NPY-Y1 PAM-ag -160.
Screening O=C(CSc1nnc(Cc2cccs2)n1Cc1ccco1)Nc1ccc(Cl)cc1Cl returned NPY Y1 blocker 31*, NPY Y2 blocker 23*, NPY-Y2 PAM-ag -6 and NPY-Y1 PAM-ag -20.
Screening Cc1nc(C)c(C(=O)O)c(-c2cccs2)c1C(=O)O returned NPY-Y2 PAM-ag -15 and NPY-Y1 PAM-ag -18.
Screening CC1=C(C(=O)NCCN2CCN(C)CC2)C2(CCC(C)CC2)OC1=O (configuration not stated) returned NPY Y1 blocker 0, NPY Y2 blocker -2, NPY-Y2 PAM-ag 48* and NPY-Y1 PAM-ag -8.
